{"source": "ChEMBL document CHEMBL4342521", "about": "(J Med Chem, 2020)", "key": {"[1]": {"assay": "Half life in CD1 mouse at 5 mg/kg, iv after 24 hrs by LC-MS/MS analysis", "type": "ADME, organism-based", "settings": "in vivo", "method_in_brief": "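Male CD-1 mice, fasted overnight, 3 per route; compound in PBS with 5% DMSO, iv bolus 5 mg/kg or oral gavage 20 mg/kg. Blood sampled at 5, 15, 30 min and 1–24 h. Plasma protein-precipitated with acetonitrile plus internal standard, quantified by LC-MS/MS (MRM). AUC by linear trapezoidal method; parameters by non-compartmental analysis.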"}, "[2]": {"biological_target": "Histone deacetylase 7 (Homo sapiens, UniProt Q8WUI4)", "sequence (Q8WUI4 whole entry)": "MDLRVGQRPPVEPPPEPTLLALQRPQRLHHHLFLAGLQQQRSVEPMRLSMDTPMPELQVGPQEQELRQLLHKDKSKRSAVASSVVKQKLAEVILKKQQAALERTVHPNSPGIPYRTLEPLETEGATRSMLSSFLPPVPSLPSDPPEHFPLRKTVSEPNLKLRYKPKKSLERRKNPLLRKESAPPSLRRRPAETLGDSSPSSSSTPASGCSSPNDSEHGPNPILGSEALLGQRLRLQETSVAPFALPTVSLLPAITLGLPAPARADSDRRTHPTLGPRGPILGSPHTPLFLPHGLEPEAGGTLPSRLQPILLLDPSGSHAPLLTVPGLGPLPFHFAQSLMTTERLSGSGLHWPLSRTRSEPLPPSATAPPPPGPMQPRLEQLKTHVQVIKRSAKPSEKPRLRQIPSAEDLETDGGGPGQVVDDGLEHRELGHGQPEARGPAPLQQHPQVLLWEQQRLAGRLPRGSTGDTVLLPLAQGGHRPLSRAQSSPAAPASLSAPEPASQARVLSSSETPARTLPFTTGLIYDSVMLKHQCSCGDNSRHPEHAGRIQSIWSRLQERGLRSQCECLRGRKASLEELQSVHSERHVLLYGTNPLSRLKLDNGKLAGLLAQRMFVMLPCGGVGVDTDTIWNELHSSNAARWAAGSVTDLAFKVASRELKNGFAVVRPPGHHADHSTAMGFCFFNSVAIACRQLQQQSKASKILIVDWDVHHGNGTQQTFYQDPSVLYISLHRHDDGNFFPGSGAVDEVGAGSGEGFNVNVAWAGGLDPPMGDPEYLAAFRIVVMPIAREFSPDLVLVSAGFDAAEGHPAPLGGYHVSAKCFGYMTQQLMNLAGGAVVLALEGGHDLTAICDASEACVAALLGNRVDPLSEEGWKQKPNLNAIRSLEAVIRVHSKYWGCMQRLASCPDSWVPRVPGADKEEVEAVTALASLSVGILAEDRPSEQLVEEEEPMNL", "assay": "Inhibition of recombinant human N-terminal GST-tagged HDAC7 (518 to end residues) expressed in baculovirus infected Sf9 cells using Boc-Lys (trifluoroacetyl)-AMC as substrate preincubated for 1 hr followed by substrate addition and measured after 2 hrs by fluorescence based micro plate reader analysis"}, "[3]": {"biological_target": "Matrix metalloproteinase-9 (Homo sapiens) (UniProt P14780)", "sequence (P14780 whole entry)": "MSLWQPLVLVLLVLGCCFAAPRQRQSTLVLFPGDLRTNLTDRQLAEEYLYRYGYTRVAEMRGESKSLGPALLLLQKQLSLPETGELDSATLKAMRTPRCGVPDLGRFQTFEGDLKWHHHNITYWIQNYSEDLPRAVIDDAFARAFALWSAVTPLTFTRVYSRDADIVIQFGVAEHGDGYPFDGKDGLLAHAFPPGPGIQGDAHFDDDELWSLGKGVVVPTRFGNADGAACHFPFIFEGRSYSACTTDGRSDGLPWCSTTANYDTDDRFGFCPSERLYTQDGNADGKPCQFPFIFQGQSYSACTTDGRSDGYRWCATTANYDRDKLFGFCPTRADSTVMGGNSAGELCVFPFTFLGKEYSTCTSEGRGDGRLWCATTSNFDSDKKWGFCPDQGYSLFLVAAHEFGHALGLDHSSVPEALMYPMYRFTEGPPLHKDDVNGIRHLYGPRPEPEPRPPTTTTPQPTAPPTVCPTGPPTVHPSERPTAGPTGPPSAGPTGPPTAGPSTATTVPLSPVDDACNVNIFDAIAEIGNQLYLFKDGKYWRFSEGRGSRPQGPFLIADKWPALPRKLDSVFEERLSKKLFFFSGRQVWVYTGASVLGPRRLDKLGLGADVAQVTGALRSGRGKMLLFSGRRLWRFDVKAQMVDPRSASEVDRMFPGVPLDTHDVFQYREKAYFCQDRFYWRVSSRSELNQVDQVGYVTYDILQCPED", "assay": "Inhibition of MMP-9 (unknown origin) at 10 to 50 uM incubated for 10 to 15 mins and measured after 2 hrs by fluorescence based assay", "method_in_brief": "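MMP-2/MMP-9 in activation buffer with test agent (final 50 and 10 μM), 10–15 min incubation, then fluorogenic substrate added. Incubated 2 h at 37 °C; fluorescence read at 320/405 nm. Kit MMP inhibitor was the positive control.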"}, "[4]": {"biological_target": "Protein deacetylase HDAC6 (Homo sapiens) (UniProt Q9UBN7)", "sequence (Q9UBN7 whole entry)": "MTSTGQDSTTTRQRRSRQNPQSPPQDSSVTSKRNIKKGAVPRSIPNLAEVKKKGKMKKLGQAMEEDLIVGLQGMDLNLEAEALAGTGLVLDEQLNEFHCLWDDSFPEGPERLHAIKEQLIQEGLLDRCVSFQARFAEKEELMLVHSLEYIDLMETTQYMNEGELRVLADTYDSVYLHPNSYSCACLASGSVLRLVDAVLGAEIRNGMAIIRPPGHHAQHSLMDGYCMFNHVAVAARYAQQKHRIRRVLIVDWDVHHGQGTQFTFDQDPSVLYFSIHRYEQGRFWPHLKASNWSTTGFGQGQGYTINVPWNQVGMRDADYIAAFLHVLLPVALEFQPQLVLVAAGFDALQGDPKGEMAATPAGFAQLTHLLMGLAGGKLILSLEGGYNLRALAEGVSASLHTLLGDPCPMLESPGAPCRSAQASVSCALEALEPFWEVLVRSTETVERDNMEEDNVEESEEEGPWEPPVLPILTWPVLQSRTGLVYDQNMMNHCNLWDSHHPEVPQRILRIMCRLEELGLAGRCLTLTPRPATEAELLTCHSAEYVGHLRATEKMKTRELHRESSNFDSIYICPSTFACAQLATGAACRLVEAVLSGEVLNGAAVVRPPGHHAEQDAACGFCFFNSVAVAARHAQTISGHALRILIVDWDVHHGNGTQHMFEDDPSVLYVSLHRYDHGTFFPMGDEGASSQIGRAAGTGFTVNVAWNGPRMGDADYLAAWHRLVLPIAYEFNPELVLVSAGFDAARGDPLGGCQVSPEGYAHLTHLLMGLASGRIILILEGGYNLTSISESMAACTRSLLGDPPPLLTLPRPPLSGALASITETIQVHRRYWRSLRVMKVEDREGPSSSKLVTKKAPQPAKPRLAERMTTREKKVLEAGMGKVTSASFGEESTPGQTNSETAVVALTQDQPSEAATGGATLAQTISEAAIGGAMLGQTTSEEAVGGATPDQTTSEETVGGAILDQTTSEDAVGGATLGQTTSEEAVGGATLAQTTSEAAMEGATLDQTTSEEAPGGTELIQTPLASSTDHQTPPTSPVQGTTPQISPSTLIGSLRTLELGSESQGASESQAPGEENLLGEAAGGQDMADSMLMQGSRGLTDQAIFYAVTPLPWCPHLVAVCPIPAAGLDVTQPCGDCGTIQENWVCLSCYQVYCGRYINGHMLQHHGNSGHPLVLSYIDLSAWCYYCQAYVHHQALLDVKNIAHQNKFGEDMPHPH", "assay": "Inhibition of HDAC6 in human MV4-11 cells assessed as tubulin acetylation at 500 nM incubated for 3 hrs followed by compound washout and measured after 30 mins to 6 hrs by Western blot analysis", "type": "cell-based", "method_in_brief": "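MV4-11 cells exposed for 3 h, drug washed out, then cultured drug-free for 30 min, 1, 3 or 6 h. Acetylation read by western blot; t = 0 taken right after the 3 h exposure.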"}, "[5]": {"tested_on": "MOLT-4", "assay": "Antiproliferative activity against human MOLT4 cells assessed as reduction in cell viability after 48 hrs by CellTiter-Blue assay", "type": "functional", "settings": "MOLT-4, 48 h, read-out: LC50 (the source's name)", "method_in_brief": "(§1)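 Cells grown in RPMI1640 with 10% FBS at 37 °C, 5% CO₂. 5,000–10,000 cells/well were pre-incubated overnight, and a time-zero CellTiter-Blue read was taken. Six 10-fold dilutions (top final 10 μM) were applied for 48 h, followed by 0.125 mg/mL CellTiter-Blue for 2–4 h. Resorufin fluorescence was read at ex 560/em 590 nm. […] Triplicates.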"}, "[6]": {"tested_on": "A549", "assay": "Antiproliferative activity against human A549 cells assessed as reduction in cell viability after 48 hrs by CellTiter-Blue assay", "type": "functional", "settings": "A549, 48 h, read-out: LC50 (the source's name)", "method_in_brief": "as §1"}, "[7]": {"tested_on": "HOP-92", "assay": "Antiproliferative activity against human HOP92 cells assessed as reduction in cell viability after 48 hrs by CellTiter-Blue assay", "type": "functional", "settings": "HOP-92, 48 h, read-out: LC50 (the source's name)", "method_in_brief": "as §1"}, "[8]": {"tested_on": "NCI-H460", "assay": "Antiproliferative activity against human NCI-H460 cells assessed as reduction in cell viability after 48 hrs by CellTiter-Blue assay", "type": "functional", "settings": "NCI-H460, 48 h, read-out: LC50 (the source's name)", "method_in_brief": "as §1"}, "[9]": {"tested_on": "SK-MEL-5", "assay": "Antiproliferative activity against human SK-MEL-5 cells assessed as reduction in cell viability after 48 hrs by CellTiter-Blue assay", "type": "functional", "settings": "SK-MEL-5, 48 h, read-out: LC50 (the source's name)", "method_in_brief": "as §1"}, "[10]": {"tested_on": "OVCAR-3", "assay": "Antiproliferative activity against human OVCAR3 cells assessed as reduction in cell viability after 48 hrs by CellTiter-Blue assay", "type": "functional", "settings": "OVCAR-3, 48 h, read-out: LC50 (the source's name)", "method_in_brief": "as §1"}, "[11]": {"tested_on": "OVCAR-5", "assay": "Antiproliferative activity against human OVCAR5 cells assessed as reduction in cell viability after 48 hrs by CellTiter-Blue assay", "type": "functional", "settings": "OVCAR-5, 48 h, read-out: LC50 (the source's name)", "method_in_brief": "as §1"}, "[12]": {"tested_on": "SK-OV-3", "assay": "Antiproliferative activity against human SKOV3 cells assessed as reduction in cell viability after 48 hrs by CellTiter-Blue assay", "type": "functional", "settings": "SK-OV-3, 48 h, read-out: LC50 (the source's name)", "method_in_brief": "as §1"}, "[13]": {"tested_on": "CAKI-1", "assay": "Antiproliferative activity against human Caki1 cells assessed as reduction in cell viability after 48 hrs by CellTiter-Blue assay", "type": "functional", "settings": "CAKI-1, 48 h, read-out: LC50 (the source's name)", "method_in_brief": "as §1"}, "[14]": {"tested_on": "DU-145", "assay": "Antiproliferative activity against human DU145 cells assessed as reduction in cell viability after 48 hrs by CellTiter-Blue assay", "type": "functional", "settings": "DU-145, 48 h, read-out: LC50 (the source's name)", "method_in_brief": "as §1"}, "[15]": {"tested_on": "Hs-578T", "assay": "Antiproliferative activity against human Hs 578T cells assessed as reduction in cell viability after 48 hrs by CellTiter-Blue assay", "type": "functional", "settings": "read-out: LC50 (the source's name)", "method_in_brief": "as §1"}, "[16]": {"tested_on": "MDA-MB-468", "assay": "Antiproliferative activity against human MDA-MB-468 cells assessed as reduction in cell viability after 48 hrs by CellTiter-Blue assay", "type": "functional", "settings": "MDA-MB-468, 48 h, read-out: LC50 (the source's name)", "method_in_brief": "as §1"}, "[17]": {"tested_on": "RS4-11", "assay": "Antiproliferative activity agaisnt human RS4:11 cells expressing wild type p53/FLT3 assessed as cell death at 10 uM after 48 hrs by CellTiter-blue assay", "type": "functional, cell-based"}, "[18]": {"tested_on": "HL-60", "assay": "Antiproliferative activity agaisnt p53 null human HL60 cells at 10 uM after 48 hrs by CellTiter-blue assay", "type": "functional, cell-based"}, "[19]": {"tested_on": "U-937", "assay": "Antiproliferative activity agaisnt p53 null human U937 cells at 10 uM after 48 hrs by CellTiter-blue assay", "type": "functional, cell-based"}, "[20]": {"tested_on": "MV4-11", "assay": "Down regulation of STAT5 in human MV4-11 cells harboring wild type p53/FLT3-ITD mutant at 50 to 200 nM after 24 hrs by Western blot analysis", "type": "functional, cell-based", "method_in_brief": "(§2)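 Cells (1,500,000 per well) grown 12 h, then drug-treated as specified. Lysed in RIPA buffer, sonicated, centrifuged, protein normalized by BCA. Run on 4–12% Bis-Tris gels in MES, transferred, probed overnight at 4 °C with primary antibodies at 1/1000. Actin served as reference for LC3-II quantitation.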"}, "[21]": {"tested_on": "HL-60", "assay": "Induction of autophagy in p53 null human HL60 cells harboring wild type FLT3 assessed as LC-3 degradation at 50 to 200 nM after 24 hrs by Western blot analysis", "type": "functional, cell-based", "method_in_brief": "as §2"}, "[22]": {"tested_on": "RS4-11", "assay": "Effect on LC3 degradation in human RS4:11 cells harboring wild type p53/FLT3 at 50 to 200 nM after 24 hrs by Western blot analysis", "type": "functional, cell-based", "method_in_brief": "as §2"}, "[23]": {"tested_on": "RS4-11", "assay": "Induction of apoptosis in human RS4:11 cells harboring wild type p53/FLT3 assessed as cleavage of pro-caspase 3 at 200 nM after 24 hrs by Western blot analysis", "type": "functional, cell-based", "method_in_brief": "as §2"}, "[24]": {"tested_on": "MV4-11", "assay": "Inhibition of p53 degradation in human MV4-11 cells at 200 nM after 24 hrs in presence of 5 nM bortezomib by Western blot analysis", "type": "functional, cell-based", "method_in_brief": "as §2"}, "[25]": {"tested_on": "MV4-11", "assay": "Induction of pro caspase 3 cleavage in human MV4-11 cells at 200 nM after 24 hrs in presence of 5 nM bortezomib by Western blot analysis", "type": "functional, cell-based", "method_in_brief": "as §2"}, "[26]": {"tested_on": "MV4-11", "assay": "Induction of apoptosis in human MV4-11 cells assessed as cleavage of pro caspase 3 at 200 nM after 24 hrs in presence of 50 uM z-VAD by Western blot analysis", "type": "functional, cell-based", "method_in_brief": "as §2"}}, "note": "Activity calls are given as the source filed them. The rule behind the calls is not given here."}
{"smiles": "CCCNNC(=O)/C=C/c1ccc(CNCCc2c(C)[nH]c3ccccc23)cc1.O=C(O)C(F)(F)F", "values": [{"measurement": "t1/2", "setting": "[1]", "value": 15.2, "unit": "h"}, {"measurement": "IC50", "setting": "[2]", "value": "> 10", "unit": "µM"}, {"measurement": "inhibition", "setting": "[3]", "value": "inactive"}, {"measurement": "inhibition", "setting": "[4]", "value": "inactive"}, {"measurement": "CC50", "setting": "[5]", "value": "> 10", "unit": "µM"}, {"measurement": "CC50", "setting": "[6]", "value": "> 10", "unit": "µM"}, {"measurement": "CC50", "setting": "[7]", "value": "> 10", "unit": "µM"}, {"measurement": "CC50", "setting": "[8]", "value": "> 10", "unit": "µM"}, {"measurement": "CC50", "setting": "[9]", "value": "> 10", "unit": "µM"}, {"measurement": "CC50", "setting": "[10]", "value": "> 10", "unit": "µM"}, {"measurement": "CC50", "setting": "[11]", "value": "> 10", "unit": "µM"}, {"measurement": "CC50", "setting": "[12]", "value": "> 10", "unit": "µM"}, {"measurement": "CC50", "setting": "[13]", "value": 4.3, "unit": "µM"}, {"measurement": "CC50", "setting": "[14]", "value": "> 10", "unit": "µM"}, {"measurement": "CC50", "setting": "[15]", "value": "> 10", "unit": "µM"}, {"measurement": "CC50", "setting": "[16]", "value": "> 10", "unit": "µM"}, {"measurement": "Activity", "setting": "[17]", "value": "Active"}, {"measurement": "Activity", "setting": "[18]", "value": "Active"}, {"measurement": "Activity", "setting": "[19]", "value": "Active"}, {"measurement": "Activity", "setting": "[20]", "value": "Active"}, {"measurement": "Activity", "setting": "[21]", "value": "inactive"}, {"measurement": "Activity", "setting": "[22]", "value": "inactive"}, {"measurement": "Activity", "setting": "[23]", "value": "Active"}, {"measurement": "inhibition", "setting": "[24]", "value": "Active"}, {"measurement": "Activity", "setting": "[25]", "value": "Active"}, {"measurement": "Activity", "setting": "[26]", "value": "inactive"}]}
